Tests used:
[1] = test system: Vesicular stomatitis virus; assay: Antiviral activity against VSV infected in HEL cells assessed as protection from virus-induced cytopathogenicity after 1 to 2 days by MTT assay; format: functional, organism-based
Streptococcus viridans = assay: Antibacterial activity against Streptococcus viridans after 24 hrs by broth microdilution method; format: functional
In short: (§1)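 Clinical isolates. Each dilution received 100 μl of 0.5 McFarland fresh culture. Solvent (DMSO), growth and standard controls were included. Tubes were incubated at 37 °C for 24 h. MIC is the highest dilution showing no turbidity. Tests were run in triplicate, with at least two repetitions.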

Punta Toro virus = assay: Antiviral activity against Punta Toro virus infected in african green monkey Vero cells assessed as protection from virus-induced cytopathogenicity by MTT assay; format: functional, organism-based
[2] = test system: Human immunodeficiency virus 2; assay: Antiviral activity against HIV2 ROD infected in human MT4 cells assessed as protection from virus-induced cytopathogenicity after 5 days by MTT assay; format: functional, organism-based; conditions: Human immunodeficiency virus 2, ISOLATE ROD, MT4, 120 h
In short: (§2)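 MT-4 cells at 3 × 10^4 per well were infected with HIV (IIIB or ROD) at 50% cell culture infective doses. Graded compound concentrations were added immediately after infection. Plates were incubated for 5 days at 37 °C and viable cells were counted by MTT.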

Human respirovirus 3 = assay: Antiviral activity against PIV 3 infected in african green monkey Vero cells assessed as protection from virus-induced cytopathogenicity after 6 to 7 days by MTT assay; format: functional, organism-based; conditions: Human respirovirus 3, Vero
Felid alphaherpesvirus 1 = assay: Antiviral activity against Feline herpesvirus infected in cat CRFK cells assessed as protection from virus-induced cytopathogenicity by MTT assay; format: functional, organism-based; conditions: Felid alphaherpesvirus 1, CRFK
[3] = test system: Mammalian orthoreovirus 1; assay: Antiviral activity against Reovirus 1 infected in african green monkey Vero cells assessed as protection from virus-induced cytopathogenicity after 6 to 7 days by MTT assay; format: functional, organism-based; conditions: Mammalian orthoreovirus 1, Vero
Proteus mirabilis = assay: Antibacterial activity against Proteus mirabilis after 24 hrs by broth microdilution method; format: functional; in short: as §1
[4] = test system: Respiratory syncytial virus; assay: Antiviral activity against Respiratory syncytial virus infected in human HeLa cells assessed as protection from virus-induced cytopathogenicity after 4 days by MTT assay; format: functional, organism-based; conditions: 96 h
Influenza A virus [5] = assay: Antiviral activity against Influenza A virus H3N2 infected in MDCK cells assessed as protection from virus-induced cytopathogenicity after 6 to 7 days by MTT assay; format: functional, organism-based
HEL [6] = assay: Cytotoxicity against Herpes simplex virus 1 KOS infected HEL cells by trypan blue exclusion method; format: cell-based; conditions: human, hel
In short: (§3)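 Uninfected confluent cultures were run in parallel with the infected cultures. Medium was replaced by 1 ml maintenance medium with serial compound concentrations; cell controls received no compound. Cultures were incubated at 37 °C. After 2 and 7 days, compound was withdrawn and viability was determined by trypan blue exclusion.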

Influenza A virus [7] = assay: Antiviral activity against Influenza A virus H1N1 infected in MDCK cells assessed as protection from virus-induced cytopathogenicity after 6 to 7 days by MTT assay; format: functional, organism-based
HEL [8] = assay: Cytotoxicity against Vaccinia virus infected HEL cells by trypan blue exclusion method; format: cell-based; conditions: human, hel; in short: as §3
Human alphaherpesvirus 1 [9] = assay: Antiviral activity against Herpes simplex virus 1 KOS infected in HEL cells assessed as protection from virus-induced cytopathogenicity after 2 to 3 days by MTT assay; format: functional, organism-based; conditions: Human alphaherpesvirus 1, KOS
HEL [10] = assay: Cytotoxicity against VSV infected HEL cells by trypan blue exclusion method; format: cell-based; conditions: human, hel; in short: as §3
Human alphaherpesvirus 1 [11] = assay: Antiviral activity against acyclovir-sensitive Herpes simplex virus 1 KOS infected in HEL cells assessed as protection from virus-induced cytopathogenicity after 2 to 3 days by MTT assay; format: functional, organism-based; conditions: Human alphaherpesvirus 1, KOS
[12] = Cytotoxicity against HIV1 3B-infected human MT4 cells by MTT assay; format: cell-based; conditions: MT4 cells infected with HIV-1 3B
In short: (§4)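 MT-4 cells (3 × 10^4 per well) were cultured in microdilution trays with various concentrations of compound, then incubated 5 days at 37 °C, and viable cell number was read by MTT.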

Sindbis virus = assay: Antiviral activity against Sindbis virus infected in african green monkey Vero cells assessed as protection from virus-induced cytopathogenicity after 2 to 3 days by MTT assay; format: functional, organism-based
Escherichia coli = assay: Antibacterial activity against Escherichia coli after 24 hrs by broth microdilution method; format: functional; in short: as §1
Vero [13] = assay: Cytotoxicity against Punta Toro virus infected african green monkey Vero cells by trypan blue exclusion method; format: cell-based; conditions: chlorocebus sabaeus, vero; in short: as §3
Klebsiella pneumoniae = assay: Antibacterial activity against Klebsiella pneumoniae after 24 hrs by broth microdilution method; format: functional; in short: as §1
HEL [14] = assay: Cytotoxicity against Herpes simplex virus 2 G infected HEL cells by trypan blue exclusion method; format: cell-based; conditions: human, hel; in short: as §3
Vero [15] = assay: Cytotoxicity against PIV 3 infected african green monkey Vero cells by trypan blue exclusion method; format: cell-based; conditions: chlorocebus sabaeus, vero; in short: as §3
HeLa [16] = assay: Cytotoxicity against VSV infected human HeLa cells by trypan blue exclusion method; format: cell-based; conditions: hela; in short: as §3
Coxsackievirus B4 [17] = assay: Antiviral activity against Human coxsackievirus B4 infected in african green monkey Vero cells assessed as protection from virus-induced cytopathogenicity after 2 days by MTT assay; format: functional, organism-based; conditions: Enterovirus B, 48 h
[18] = test system: Human immunodeficiency virus 1; assay: Antiviral activity against HIV1 3B-infected in human MT4 cells assessed as protection from virus-induced cytopathogenicity after 5 days by MTT assay; format: functional, organism-based; conditions: Human immunodeficiency virus 1, 3B, MT4, 120 h; in short: as §2
[19] = test system: Vesicular stomatitis virus; assay: Antiviral activity against VSV infected in human HeLa cells assessed as protection from virus-induced cytopathogenicity after 1 to 2 days by MTT assay; format: functional, organism-based
HEL [20] = assay: Cytotoxicity against acyclovir-sensitive Herpes simplex virus 1 KOS infected HEL cells by trypan blue exclusion method; format: cell-based; conditions: human; in short: as §3
Coxsackievirus B4 [21] = assay: Antiviral activity against Human coxsackievirus B4 infected in human HeLa cells assessed as protection from virus-induced cytopathogenicity after 2 days by MTT assay; format: functional, organism-based; conditions: Enterovirus B, 48 h
HeLa [22] = assay: Cytotoxicity against Human coxsackievirus B4 infected human HeLa cells by trypan blue exclusion method; format: cell-based; conditions: hela; in short: as §3
[23] = Cytotoxicity against Feline coronavirus infected cat CRFK cells by trypan blue exclusion method; format: cell-based, Felis catus; conditions: crfk; in short: as §3
Vero [24] = assay: Cytotoxicity against Sindbis virus infected african green monkey Vero cells by trypan blue exclusion method; format: cell-based; conditions: chlorocebus sabaeus, vero; in short: as §3
Human alphaherpesvirus 2 = assay: Antiviral activity against Herpes simplex virus 2 G infected in HEL cells assessed as protection from virus-induced cytopathogenicity after 2 to 3 days by MTT assay; format: functional, organism-based; conditions: Human alphaherpesvirus 2, strain G
MDCK [25] = assay: Cytotoxicity against Influenza B virus infected MDCK cells by trypan blue exclusion method; format: cell-based, Canis lupus familiaris; conditions: dog
in vitro = conditions: human, HeLa cells
HeLa [26] = assay: Cytotoxicity against Respiratory syncytial virus infected human HeLa cells by trypan blue exclusion method; format: cell-based; conditions: hela; in short: as §3
Vero [27] = assay: Cytotoxicity against Human coxsackievirus B4 infected african green monkey Vero cells by trypan blue exclusion method; format: cell-based; conditions: chlorocebus sabaeus, vero; in short: as §3
Influenza B virus = assay: Antiviral activity against Influenza B virus infected in MDCK cells assessed as protection from virus-induced cytopathogenicity after 6 to 7 days by MTT assay; format: functional, organism-based
[28] = Cytotoxicity against Feline herpesvirus infected cat CRFK cells by trypan blue exclusion method; format: cell-based, Felis catus; conditions: crfk; in short: as §3
[29] = Cytotoxicity against HIV2 ROD infected human MT4 cells by MTT assay; format: cell-based; conditions: MT4 cells infected with HIV-2 ROD; in short: as §4
MDCK [30] = assay: Cytotoxicity against Influenza A virus subtype H3N2 infected MDCK cells by trypan blue exclusion method; format: cell-based, Canis lupus familiaris; conditions: dog
Vero [31] = assay: Cytotoxicity against Reovirus 1 infected african green monkey Vero cells by trypan blue exclusion method; format: cell-based; conditions: chlorocebus sabaeus, vero; in short: as §3
Feline coronavirus = assay: Antiviral activity against Feline coronavirus infected in cat CRFK cells assessed as protection from virus-induced cytopathogenicity by MTT assay; format: functional, organism-based; conditions: Alphacoronavirus 1, CRFK
[32] = Selectivity index, ratio of CC50 for HIV2 ROD infected human MT4 cells to IC50 for […] ROD; format: functional

COc1cc(/C=C/C(=O)CC(=O)/C=C/c2ccc(OC(=O)[C@H](Cc3ccccc3)NC(=O)[C@@H](N)Cc3c[nH]c4ccccc34)c(OC)c2)ccc1OC(=O)[C@H](Cc1ccccc1)NC(=O)[C@@H](N)Cc1c[nH]c2ccccc12
> 94 nM: CC50 [12]
19 nM: CC50 (HEL [8]) | CC50 (HEL [10]) | CC50 (HEL [14]) | CC50 (Vero [15]) | CC50 (HEL [20])
94 nM: IC50 [18]
> 19 nM: EC50 (Punta Toro virus) | EC50 [3] | EC50 [4] | EC50 (Human alphaherpesvirus 1 [9]) | EC50 (Sindbis virus) | EC50 (Coxsackievirus B4 [17]) | EC50 (Coxsackievirus B4 [21])
> 107 nM: CC50 [29]
> 96 nM: EC50 (Felid alphaherpesvirus 1) | EC50 (Influenza A virus [5]) | EC50 (Influenza A virus [7]) | CC50 [23] | EC50 (Influenza B virus) | CC50 [28] | EC50 (Feline coronavirus)
0.43 µM: MIC (Streptococcus viridans) | MIC (Proteus mirabilis) | MIC (Escherichia coli) | MIC (Klebsiella pneumoniae)
9: selectivity ratio (in vitro)
96 nM: CC50 (HEL [6]) | CC50 (Vero [13]) | CC50 (HeLa [16]) | CC50 (HeLa [22]) | CC50 (Vero [24]) | CC50 (HeLa [26]) | CC50 (Vero [27]) | CC50 (Vero [31])
> 38 nM: EC50 [1] | EC50 (Human respirovirus 3) | EC50 (Human alphaherpesvirus 1 [11]) | EC50 (Human alphaherpesvirus 2)
11 nM: EC50 [19]
<1: Ratio CC50/IC50 [32]
46 nM: CC50 (MDCK [25]) | CC50 (MDCK [30])
107 nM: IC50 [2]

— ChEMBL document CHEMBL1154855 (Eur J Med Chem, 2010)
